Sampled rows, rich in hits. Any-hit rate of the full collection: about 3%.
rRNA inh HTS – selective bacterial rRNA inhibition in E. coli; E. coli WT GFP vs humanized-ribosome RFP mutants, fluorescence, 24 h; hits give low values; DMSO median 0, no signal -100; GFP signal change (wild-type ribosome), % (concentration not given with the values); actives 1.6% (n = 350,000);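 active means significant combined selectivity score with lowered wild-type GFP, culture density cut under 30%, mutant RFP and density less affected; inactive means any of these conditions unmet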
PGC1a acetyl inh – modulators of PGC1a acetylation; U2OS PGC1a acetylation, AlphaScreen anti-acetyl-lysine; with virally co-expressed GCN5 acetyltransferase; inhibition, % at 15.6 µM; actives 0.17% (n = 350,000); AID 651687;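 active means every replicate shows inhibition of at least 40%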
Cneo AK release – causes C. neoformans cell lysis; adenylate kinase release luminescence, 4 h; normalised: neutral wells 0, clomiphene wells 100; lysis activity, % at 15 µM; actives 0.2% (n = 360,000); AID 651654;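 active means mean lysis activity across replicates of at least 80%, whatever share of replicates individually reach that level; inactive means mean lysis activity below 80%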
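Test system: log-phase Cryptococcus neoformans yeast cells. Input: 5 × 10^6 yeast cells/mL. Medium: fresh YPD growth medium. Doses: single dose. Incubation: static 4 h at 37 °C with compound, 1 h detection. Measured by: luminescent adenylate kinase detection reagent. Read-out: signal increase indicating cell lysis. Benchmarks: Clomiphene.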
SIRT5 inh – blocks human SIRT5 desuccinylation of peptide; Q9NXA8; AID 652115; inhibition, % at 15 µM; Purified SirT5, succinyl-peptide AMC, trypsin-coupled fluorescence; actives 1.1% (n = 330,000); in the data active means inhibition above about 15%
Target sequence (Q9NXA8 whole entry, looked up): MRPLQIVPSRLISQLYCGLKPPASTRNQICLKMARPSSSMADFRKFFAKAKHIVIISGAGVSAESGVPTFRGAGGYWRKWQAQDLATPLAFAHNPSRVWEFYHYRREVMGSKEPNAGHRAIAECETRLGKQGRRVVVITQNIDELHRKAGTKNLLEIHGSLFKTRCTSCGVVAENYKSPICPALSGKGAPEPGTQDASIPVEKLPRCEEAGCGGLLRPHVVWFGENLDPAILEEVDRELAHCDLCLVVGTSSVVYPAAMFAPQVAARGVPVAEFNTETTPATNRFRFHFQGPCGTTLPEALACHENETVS
Statin myotox sup – suppressors of simvastatin-induced myotoxicity in C2C12 myotubes. ATP luminescence, 48 h; scaled: DMSO 0, geranylgeraniol control 100. actives 0.78% (n = 330,000). AID 602340. rescue of ATP level, % at 7.49 µM;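 active means mean ATP rescue above about 67%, or every replicate alone reaching that limit, limit read from the data, passing the limit was not always enough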;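 further: myotubes were challenged with 10 µM simvastatin during compound exposure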
S100A4 MyoIIA – blocks human S100A4 binding to myosin IIA peptide | S100A4/TAMRA-MyoIIA peptide fluorescence polarization | inhibition, % at 10.7 µM | actives 0.14% (n = 360,000) | AID 652163 | P26447;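 active means mean inhibition of at least 70% across replicates, with every replicate also reaching that level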
Target sequence (P26447 whole entry, looked up): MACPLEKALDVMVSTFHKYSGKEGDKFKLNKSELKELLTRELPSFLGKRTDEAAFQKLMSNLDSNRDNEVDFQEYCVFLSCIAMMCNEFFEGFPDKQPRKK
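System – human S100A4 monomer protein, biochemical binding assay · Buffer or medium – Calcium-containing HEPES buffer, pH 7.2 · Timing – 5 min between mix addition and reading · Also added – TAMRA-labelled myosin IIA heavy-chain peptide probe, 5 nM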
Hits are given with their value.

`CCSc1nnc(-c2cccnc2)n1-c1ccc(Cl)c(C)c1` gave rRNA inh HTS inactive, PGC1a acetyl inh inactive, Cneo AK release inactive, SIRT5 inh inactive, Statin myotox sup 111 and S100A4 MyoIIA inactive.
Cc1nn(C)c(C)c1S(=O)(=O)NCc1cccs1 was read as PGC1a acetyl inh inactive, Cneo AK release inactive and Statin myotox sup 81.9.
For Cc1ccc(C)c(S(=O)(=O)NCC(=O)N2CCCC2)c1 the results were rRNA inh HTS inactive, PGC1a acetyl inh inactive, Cneo AK release inactive, SIRT5 inh inactive, Statin myotox sup inactive and S100A4 MyoIIA inactive.
For CCCC(=O)NC(=S)Nc1ccccc1OC the results were PGC1a acetyl inh inactive, Cneo AK release inactive and Statin myotox sup inactive.
Screening CO[C@@H]1CN(C)C(=O)c2cc(NC(=O)c3cc(C)on3)ccc2OC[C@H](C)N(C(C)=O)C[C@H]1C returned rRNA inh HTS inactive, PGC1a acetyl inh inactive, Cneo AK release inactive, SIRT5 inh inactive, Statin myotox sup inactive and S100A4 MyoIIA inactive.
For CC(=O)N1[C@H](CO)[C@H]2c3ccccc3N(S(=O)(=O)c3ccc(F)cc3)C[C@H]21 the results were rRNA inh HTS inactive, PGC1a acetyl inh inactive, Cneo AK release inactive and Statin myotox sup inactive.
Screening CCc1c(O)nc(SC2CC(=O)N(c3ccccc3)C2=O)[nH]c1=O (stereo not drawn) returned PGC1a acetyl inh inactive, Cneo AK release inactive and Statin myotox sup 105.6.
`C[C@H](CO)N1C[C@H](C)[C@H](CN(C)Cc2cccnc2)Oc2cc(C#CC3CCCCC3)ccc2S1(=O)=O` gave rRNA inh HTS inactive, PGC1a acetyl inh inactive, Cneo AK release inactive, SIRT5 inh 12, Statin myotox sup inactive and S100A4 MyoIIA inactive.
`CC1CCN(C(=O)CNS(=O)(=O)c2ccc(Br)s2)CC1` gave rRNA inh HTS inactive, PGC1a acetyl inh inactive, Cneo AK release inactive, SIRT5 inh inactive, Statin myotox sup inactive and S100A4 MyoIIA inactive.
CCC(=O)N1C[C@@H](O)COC[C@@H]2O[C@H](CC(=O)NCC3CCCCC3)CC[C@H]21 was read as rRNA inh HTS inactive, PGC1a acetyl inh inactive, Cneo AK release inactive, SIRT5 inh inactive, Statin myotox sup inactive and S100A4 MyoIIA inactive.
Screening CC(C)N(Cc1cc2ccccc2[nH]c1=O)C(=O)c1cccnc1 returned PGC1a acetyl inh inactive and Statin myotox sup 88.
For Cc1cc2nc(CSc3ccccc3)cc(=O)n2[nH]1 the results were rRNA inh HTS inactive, PGC1a acetyl inh inactive, SIRT5 inh 29 and S100A4 MyoIIA inactive.
For O=C(C[C@H]1CC[C@H](NC(=O)CN2CCOCC2)[C@H](CO)O1)NCc1cccc(F)c1 the results were rRNA inh HTS inactive, PGC1a acetyl inh inactive, Cneo AK release inactive, SIRT5 inh inactive, Statin myotox sup inactive and S100A4 MyoIIA inactive.
For CCN(CC)S(=O)(=O)c1cccc(-c2n[nH]c(=S)n2/N=C/c2ccc(OC)cc2)c1 the results were Statin myotox sup inactive.
`O=C(C1CCCC1)N1CC2(C1)[C@H](c1ccccc1)[C@@H](CO)N2Cc1ccc(Cl)cc1` gave rRNA inh HTS inactive, PGC1a acetyl inh inactive, SIRT5 inh 31 and S100A4 MyoIIA inactive.
Screening CO[C@H]1CN(C)C(=O)c2ccc(NC(C)=O)cc2OC[C@H](C)N(C(=O)C2CCOCC2)C[C@@H]1C returned rRNA inh HTS inactive, PGC1a acetyl inh inactive, SIRT5 inh inactive and S100A4 MyoIIA inactive.
COc1ccc(Nc2nc3ccc(C)cn3c(=O)c2/C=N/O)cc1 was read as rRNA inh HTS inactive, PGC1a acetyl inh inactive, Cneo AK release inactive, SIRT5 inh inactive, Statin myotox sup 109.2 and S100A4 MyoIIA inactive.
Screening CN1c2ccc(-c3ccccc3F)cc2[C@@H]2[C@@H](CCN2C(=O)CN2CCOCC2)[C@@H]1CO returned rRNA inh HTS inactive, PGC1a acetyl inh inactive, Cneo AK release inactive, SIRT5 inh inactive, Statin myotox sup inactive and S100A4 MyoIIA inactive.

Screening results (PubChem)
